One experiment deals with DYNC1H1 (Homo sapiens, UniProt Q14204). In words: DYNC1H1 ATPase assay. The class given is biochemical. Summed up:
(§1)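 Purified N-terminally SBP- and SNAP-tagged full-length human heavy chains; hydrolysis of γ-32P ATP measured at 37 °C under conditions kept linear from enzyme reaction curves. Single-dose screens used 50 μM in both assays (about 25 nM γ-32P ATP, duplicates), or 50 μM for DYNC1H1 and 15 μM for DYNC2H1 (two experiments). IC50 calculated from dose-response curves run in triplicate.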

In experiment [1] the test system is NIH-3T3 cell-derived line. In words: Ciliogenesis assay. As to conditions: 30 μM; 24 h. The format is cell-based, murine. Put shortly:
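NIH-3T3-derived cells were exposed to the test compound at 30 μM for 24 h, then fixed and immunostained for ARL13B. Primary cilium length was taken as the mean number of ARL13B-positive pixels per cell over at least 6 fields of view, about 800 cells per condition, reported ± s.e.m.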

A further experiment relates to Hh signaling. As to the kind of experiment: Hh signaling assay. The class given is cell-based, murine. The note with it: ShhN-conditioned medium and compound for 30 h.
The target of the next experiment is DYNC2H1 (Homo sapiens, UniProt Q8NCM8). As to the kind of experiment: DYNC2H1 ATPase assay. The class given is biochemical. Put shortly:
as §1

A further experiment relates to IMCD3 cells. In words: Real-time imaging of mNeonGreen-IFT88 movement. The class given is cell-based, murine. The note with it: 15 μM. Summed up: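 Live IMCD3 cells expressing mNeonGreen-IFT88 were given 15 μM test compound or DMSO for 3 min and imaged in real time. Foci were tracked and classed as anterograde, retrograde or immobile, and their mean velocity and frequency were quantified from at least seven cilia across three independent experiments (± s.e.m.; P < 0.05 or 0.01).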

Here are results for two compounds from publication PMC4715766 (ACS Chemical Biology, 2015).

Structures are written as SMILES.

As a reminder, the IC50 is the concentration needed to halve the response being measured. Low values mean greater potency, high ones weaker potency.

Sequence of DYNC1H1 (Q14204 whole entry): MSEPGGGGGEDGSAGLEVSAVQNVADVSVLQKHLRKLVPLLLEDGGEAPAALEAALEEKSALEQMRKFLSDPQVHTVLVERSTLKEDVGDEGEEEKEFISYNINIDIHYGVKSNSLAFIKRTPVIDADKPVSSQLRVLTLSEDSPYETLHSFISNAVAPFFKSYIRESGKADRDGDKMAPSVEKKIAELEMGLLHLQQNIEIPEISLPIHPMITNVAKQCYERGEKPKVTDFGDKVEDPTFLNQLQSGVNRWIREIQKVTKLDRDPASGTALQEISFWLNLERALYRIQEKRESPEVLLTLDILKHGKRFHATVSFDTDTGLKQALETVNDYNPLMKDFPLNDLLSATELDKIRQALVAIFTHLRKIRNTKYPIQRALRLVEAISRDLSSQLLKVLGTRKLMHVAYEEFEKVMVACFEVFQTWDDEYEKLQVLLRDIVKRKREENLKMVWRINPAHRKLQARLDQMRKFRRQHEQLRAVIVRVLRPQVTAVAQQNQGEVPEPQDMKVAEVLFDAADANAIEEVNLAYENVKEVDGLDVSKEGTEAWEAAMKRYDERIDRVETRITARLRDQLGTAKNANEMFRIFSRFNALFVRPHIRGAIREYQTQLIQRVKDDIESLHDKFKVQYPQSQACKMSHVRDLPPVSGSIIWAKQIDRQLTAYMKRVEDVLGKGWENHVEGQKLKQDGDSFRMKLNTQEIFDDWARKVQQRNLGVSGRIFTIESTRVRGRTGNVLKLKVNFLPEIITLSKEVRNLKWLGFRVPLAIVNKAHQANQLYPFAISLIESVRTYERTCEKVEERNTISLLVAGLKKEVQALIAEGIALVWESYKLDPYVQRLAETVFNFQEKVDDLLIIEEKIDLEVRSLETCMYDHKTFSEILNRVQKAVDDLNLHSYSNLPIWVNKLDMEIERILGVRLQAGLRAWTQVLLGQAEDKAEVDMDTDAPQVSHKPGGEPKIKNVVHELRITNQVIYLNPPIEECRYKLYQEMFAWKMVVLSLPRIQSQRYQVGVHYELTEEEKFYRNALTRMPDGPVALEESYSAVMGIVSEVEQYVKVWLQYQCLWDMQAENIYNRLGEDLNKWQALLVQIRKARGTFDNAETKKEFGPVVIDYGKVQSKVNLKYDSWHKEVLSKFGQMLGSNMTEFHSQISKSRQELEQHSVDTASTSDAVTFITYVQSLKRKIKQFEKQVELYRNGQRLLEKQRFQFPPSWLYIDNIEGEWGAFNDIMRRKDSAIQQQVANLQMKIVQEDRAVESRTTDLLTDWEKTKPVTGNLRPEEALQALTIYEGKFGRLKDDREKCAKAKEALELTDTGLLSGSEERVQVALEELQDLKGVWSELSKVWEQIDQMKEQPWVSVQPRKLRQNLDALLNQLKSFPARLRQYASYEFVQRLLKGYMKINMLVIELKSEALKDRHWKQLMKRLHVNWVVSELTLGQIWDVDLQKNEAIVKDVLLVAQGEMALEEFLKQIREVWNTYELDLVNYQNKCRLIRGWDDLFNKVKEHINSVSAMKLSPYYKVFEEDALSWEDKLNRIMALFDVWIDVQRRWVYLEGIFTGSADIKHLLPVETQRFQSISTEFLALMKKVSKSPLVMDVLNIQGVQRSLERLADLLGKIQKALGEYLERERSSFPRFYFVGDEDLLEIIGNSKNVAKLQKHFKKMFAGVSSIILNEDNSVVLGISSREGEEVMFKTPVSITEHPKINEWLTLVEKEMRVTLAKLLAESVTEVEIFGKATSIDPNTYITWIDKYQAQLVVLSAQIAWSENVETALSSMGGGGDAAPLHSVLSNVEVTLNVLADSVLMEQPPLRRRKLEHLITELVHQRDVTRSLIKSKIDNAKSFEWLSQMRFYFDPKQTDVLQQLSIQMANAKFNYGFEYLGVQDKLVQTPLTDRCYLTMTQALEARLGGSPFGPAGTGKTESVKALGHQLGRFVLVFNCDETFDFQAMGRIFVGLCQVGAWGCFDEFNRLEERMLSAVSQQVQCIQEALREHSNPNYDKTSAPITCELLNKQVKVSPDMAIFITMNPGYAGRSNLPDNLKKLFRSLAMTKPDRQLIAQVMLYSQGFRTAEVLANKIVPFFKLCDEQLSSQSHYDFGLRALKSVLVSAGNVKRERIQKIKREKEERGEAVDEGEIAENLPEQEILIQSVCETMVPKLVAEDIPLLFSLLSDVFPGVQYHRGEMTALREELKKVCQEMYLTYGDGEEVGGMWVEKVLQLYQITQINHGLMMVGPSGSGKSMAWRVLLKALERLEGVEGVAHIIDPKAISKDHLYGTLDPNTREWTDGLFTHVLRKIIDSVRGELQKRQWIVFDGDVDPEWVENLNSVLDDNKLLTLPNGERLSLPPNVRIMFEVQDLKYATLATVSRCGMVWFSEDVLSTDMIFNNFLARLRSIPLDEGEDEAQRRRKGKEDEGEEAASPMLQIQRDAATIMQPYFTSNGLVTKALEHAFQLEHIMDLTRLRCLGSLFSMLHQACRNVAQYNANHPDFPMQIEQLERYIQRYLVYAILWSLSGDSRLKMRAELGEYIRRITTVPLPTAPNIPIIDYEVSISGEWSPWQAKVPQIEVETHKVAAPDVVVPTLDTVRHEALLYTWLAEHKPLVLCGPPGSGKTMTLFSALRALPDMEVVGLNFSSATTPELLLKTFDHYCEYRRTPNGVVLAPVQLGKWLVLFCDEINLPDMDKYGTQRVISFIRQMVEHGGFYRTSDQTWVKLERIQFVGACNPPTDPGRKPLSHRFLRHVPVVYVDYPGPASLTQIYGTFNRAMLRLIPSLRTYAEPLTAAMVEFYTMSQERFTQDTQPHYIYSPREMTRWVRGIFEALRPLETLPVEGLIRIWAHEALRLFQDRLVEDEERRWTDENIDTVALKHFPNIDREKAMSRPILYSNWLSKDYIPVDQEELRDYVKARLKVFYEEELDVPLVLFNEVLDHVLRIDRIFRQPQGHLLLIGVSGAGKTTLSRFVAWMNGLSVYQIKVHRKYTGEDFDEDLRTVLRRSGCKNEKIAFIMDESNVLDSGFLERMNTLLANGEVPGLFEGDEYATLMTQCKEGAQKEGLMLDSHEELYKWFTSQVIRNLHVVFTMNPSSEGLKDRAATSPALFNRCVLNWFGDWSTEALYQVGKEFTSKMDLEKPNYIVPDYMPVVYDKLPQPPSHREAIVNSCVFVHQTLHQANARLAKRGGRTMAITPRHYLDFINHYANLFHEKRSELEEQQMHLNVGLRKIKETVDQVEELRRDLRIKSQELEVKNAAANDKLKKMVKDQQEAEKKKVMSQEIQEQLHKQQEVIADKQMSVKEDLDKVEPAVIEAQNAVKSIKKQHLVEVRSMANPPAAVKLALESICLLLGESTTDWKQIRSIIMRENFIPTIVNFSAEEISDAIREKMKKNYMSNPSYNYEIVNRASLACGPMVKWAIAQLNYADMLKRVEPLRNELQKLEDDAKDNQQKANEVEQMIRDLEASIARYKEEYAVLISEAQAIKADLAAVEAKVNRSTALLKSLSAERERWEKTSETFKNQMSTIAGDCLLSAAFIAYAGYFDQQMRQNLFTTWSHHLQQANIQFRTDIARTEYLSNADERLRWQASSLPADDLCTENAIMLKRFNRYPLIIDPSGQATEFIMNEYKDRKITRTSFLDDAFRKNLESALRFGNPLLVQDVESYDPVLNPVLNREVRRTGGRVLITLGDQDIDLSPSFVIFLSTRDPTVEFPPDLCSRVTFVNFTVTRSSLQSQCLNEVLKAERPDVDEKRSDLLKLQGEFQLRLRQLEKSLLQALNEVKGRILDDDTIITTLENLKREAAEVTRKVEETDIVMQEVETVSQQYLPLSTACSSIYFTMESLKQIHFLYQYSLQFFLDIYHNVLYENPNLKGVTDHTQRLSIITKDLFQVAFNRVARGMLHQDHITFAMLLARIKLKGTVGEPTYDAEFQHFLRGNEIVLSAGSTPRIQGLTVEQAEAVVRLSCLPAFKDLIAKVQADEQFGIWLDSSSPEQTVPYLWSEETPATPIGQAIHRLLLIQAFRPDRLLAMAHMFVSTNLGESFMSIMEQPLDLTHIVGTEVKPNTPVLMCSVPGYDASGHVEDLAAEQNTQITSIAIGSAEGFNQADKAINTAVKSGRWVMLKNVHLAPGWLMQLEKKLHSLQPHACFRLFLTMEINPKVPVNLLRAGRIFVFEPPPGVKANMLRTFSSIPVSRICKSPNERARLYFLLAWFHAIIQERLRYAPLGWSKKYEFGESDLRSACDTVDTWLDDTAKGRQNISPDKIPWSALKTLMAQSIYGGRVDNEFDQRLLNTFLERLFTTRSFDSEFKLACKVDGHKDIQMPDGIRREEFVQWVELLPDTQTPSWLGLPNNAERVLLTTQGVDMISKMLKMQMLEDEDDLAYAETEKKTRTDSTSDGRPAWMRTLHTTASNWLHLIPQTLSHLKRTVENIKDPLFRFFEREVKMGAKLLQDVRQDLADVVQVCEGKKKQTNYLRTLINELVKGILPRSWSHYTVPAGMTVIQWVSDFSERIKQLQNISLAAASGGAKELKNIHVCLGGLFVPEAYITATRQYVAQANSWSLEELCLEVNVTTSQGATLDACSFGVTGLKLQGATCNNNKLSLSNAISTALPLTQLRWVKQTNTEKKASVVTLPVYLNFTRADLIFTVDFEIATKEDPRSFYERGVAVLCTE

For `CC(C)Oc1ccc2c(c1)NC(=C(C#N)C(=O)c1ccc(Cl)cc1Cl)NC2=O` [analog 18], the IC50 on DYNC1H1 was determined as 130 µM; against DYNC2H1, 21 µM. Moreover, the “inhibition of ciliogenesis / primary cilium length” value in experiment [1] is “Inhibition of ciliogenesis”. Besides, the “inhibition of Hh signaling” value with Hh signaling is recorded as “Dose-dependent inhibition of Hh signaling”.

Turning to `Cc1ccc(COc2ccc3c(c2)NC(=C(C#N)C(=O)c2ccc(Cl)cc2Cl)NC3=O)cc1` [analog 37], in the experiment on IMCD3 cells, the “time to disruption of ciliary transport” value is not above 3 min.
